In ChEMBL document CHEMBL1221392, “Synthesis and cytotoxic potential of heterocyclic cyclohexanone analogues of curcumin” (Bioorg Med Chem, 2010) one finds EC50, IC50 and Activity data, which are given here for 22 compounds.

Assay [1] deals with MDA-MB-231. The assay can be described thus: Cytotoxicity against human MDA-MB-231 cells after 5 days by SRB assay. The settings on record: MDA-MB-231, 5 days. A general note: In SRB staining, fixed cells bind dye roughly in proportion to their protein.
The nature of assay [2]: Inhibition of NF-kappaB activation in human K562 cells. Format: cell-based. The gist of the method:
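K562 cells electroporated with 5 µg each of a 5× NF-κB-site firefly luciferase reporter and a Renilla phRG-TK plasmid per 2.5 × 10⁶ cells. After 24 h they were resuspended at 1 × 10⁶/ml in RPMI 1640 with 0.1% FCS. Cells were then incubated 30 min before a concentration series was added. Read-out by dual luciferase; IC₅₀ reported.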

A further assay deals with MDA-MB-468. The assay can be described thus: Cytotoxicity against human MDA-MB-468 cells after 5 days by SRB assay. The following applies: MDA-MB-468, 5 days.
For the next assay, the system named is SK-BR-3. The assay can be described thus: Cytotoxicity against human SKBR3 cells after 5 days by SRB assay. The settings on record: SK-BR-3, 5 days.
The subject of assay [3] is MDA-MB-231. The assay can be described thus: Induction of apoptosis in human MDA-MB-231 cells assessed as increase in number of apoptotic cells at 2 to 3 uM after 18 hrs by FACScalibur flow cytometry. Format: functional. For orientation: In flow cytometry, cells or beads pass a laser one at a time.
Assay [4] relates to MDA-MB-231. The assay can be described thus: Induction of apoptosis in human MDA-MB-231 cells assessed as increase in number of apoptotic cells at 2 to 3 uM after 36 hrs by FACScalibur flow cytometry. It counts as functional.
In assay [5] the test system is MDA-MB-231. The assay can be described thus: Induction of apoptosis in human MDA-MB-231 cells assessed as increase in number of apoptotic cells at 1 uM by FACScalibur flow cytometry. It counts as functional, cell-based. The gist of the method:
(§1)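 Cells seeded at 2 × 10⁵/well in DMEM/HamF12 with 5% FBS and antibiotics, then treated for 12, 18, 24 or 36 h against a 0.1% DMSO vehicle. Staining was Annexin-V-FLUOS/propidium iodide, read by flow cytometry, as apoptotic cells % of total. Mean ± SEM from three independent experiments in triplicate, two-way ANOVA with Bonferroni post-test.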

Assay [6] concerns MDA-MB-231. The assay can be described thus: Induction of apoptosis in human MDA-MB-231 cells assessed as increase in number of apoptotic cells at 2 uM by FACScalibur flow cytometry. It counts as functional, cell-based. The gist of the method:
as §1

The structures appear in SMILES notation. Calls of active or inactive are those of the source. The calls are words filed in the database; no cut-off is given here. Some results are limits rather than exact numbers.

The EC50 is the concentration giving half of the maximal effect. As usually defined, the IC50 is the concentration that gives 50% inhibition. High values mean weaker potency, low ones greater potency.

As to `CN1C/C(=C\c2cccnc2)C(=O)/C(=C/c2cccnc2)C1`, it took 2100 nM to reach a half-maximal effect in the assay with MDA-MB-231 [1] (EC50). In addition, in assay [2], the IC50 is 800 nM.

In the case of `CN1C/C(=C\c2cccs2)C(=O)/C(=C/c2cccs2)C1`, in the assay on MDA-MB-231 [1], the EC50 is over 30000 nM. The compound further showed an IC50 in assay [2] of over 200000 nM.

Regarding `O=C1/C(=C/c2ccncc2)CCC/C1=C\c1ccncc1`, the EC50 in the assay with MDA-MB-468 was 1900 nM; with MDA-MB-231 [1], 1100 nM. Further, the IC50 in the assay with SK-BR-3 was determined as 200 nM; in assay [2], 2500 nM. The Activity with MDA-MB-231 [3] is recorded as under 20%; in the assay with MDA-MB-231 [4] it was 40%.

On to `COc1cc(/C=C/C(=O)CC(=O)/C=C/c2ccc(O)c(OC)c2)ccc1O` [CURCUMIN], for which the EC50 in the assay with MDA-MB-468 was determined as 9700 nM; in the assay on MDA-MB-231 [1], 7600 nM. For the same compound, the figures for the IC50 (in the assay with SK-BR-3; in assay [2]) were 2400 nM and 15000 nM, respectively.

In the case of `O=C1/C(=C/c2cccnc2)CCC/C1=C\c1cccnc1`, the concentration giving a half-maximal response (EC50) in the assay with MDA-MB-231 [1] is 1500 nM. For the same compound, in assay [2], inhibition was half-maximal at 2500 nM (IC50). The Activity in the assay with MDA-MB-231 [3] was under 20%.

In turn, `COc1cc(F)c(/C=C2\CN(C)C/C(=C\c3cc(OC)c(OC)cc3F)C2=O)cc1OC` registered an EC50 in the assay with MDA-MB-231 [1] of 3800 nM. Also, inhibition in assay [2] was half-maximal at 4000 nM (IC50).

`Cn1cccc1/C=C1\CCC/C(=C\c2cccn2C)C1=O` showed an EC50 in the assay with MDA-MB-231 [1] of over 30000 nM. Further, the IC50 in assay [2] is over 200000 nM.

In the assay on MDA-MB-231 [1], `CN1C/C(=C\c2nccn2C)C(=O)/C(=C/c2nccn2C)C1` gave an EC50 of over 30000 nM. Besides, in assay [2], it took 47000 nM to reach half-maximal inhibition (IC50).

Take `COc1ccc(OC)c(/C=C2\CN(C)C/C(=C\c3cc(OC)ccc3OC)C2=O)c1`: the EC50 in the assay on MDA-MB-468 and in the assay with MDA-MB-231 [1] was 1100 nM each time. The IC50 in the assay with SK-BR-3 was determined as 1100 nM; in assay [2], 6300 nM.

In the assay on MDA-MB-231 [1], `COc1cc(/C=C2/C(=O)/C(=C/c3cc(OC)c(OC)c(OC)c3)C3CCC2N3C)cc(OC)c1OC` gave a half-maximal effective concentration (EC50) of over 30000 nM. Moreover, the IC50 in assay [2] was over 200000 nM.

On to `COc1cc(/C=C2\CN(C)C/C(=C\c3cc(OC)c(OC)c(OC)c3)C2=O)cc(OC)c1OC`, for which the EC50 in the assay with MDA-MB-468 and in the assay on MDA-MB-231 [1] was 300 nM each time. In addition, the result in the assay on MDA-MB-231 [5] was Active. Moreover, the IC50 in the assay with SK-BR-3 was determined as 400 nM; in assay [2], 900 nM.

With `O=C1/C(=C/c2cccs2)CCC/C1=C\c1cccs1` [TENYLIDONE], the EC50 with MDA-MB-231 [1] is over 30000 nM. This compound displayed an IC50 in assay [2] of over 200000 nM.

The compound `COc1cc(/C=C2\CCC/C(=C\c3ccc(O)c(OC)c3)C2=O)ccc1O` [CYCLOVALONE] had an EC50 in the assay on MDA-MB-231 [1] of 2600 nM. In addition, the IC50 in assay [2] worked out at 10000 nM.

Take `COc1ccc(OC)c(/C=C2\CCC/C(=C\c3cc(OC)ccc3OC)C2=O)c1`: the EC50 with MDA-MB-231 [1] is over 10000 nM. The same compound yielded an IC50 in assay [2] of over 200000 nM.

For `CN1C2CCC1/C(=C\c1ccncc1)C(=O)/C2=C/c1ccncc1`, the EC50 turned out to be 600 nM with MDA-MB-468 and 1100 nM with MDA-MB-231 [1]. Further, the results for the IC50 (in the assay with SK-BR-3; in assay [2]) were 700 nM and 1500 nM, respectively.

In the case of `CN1C2CCC1/C(=C\c1cccnc1)C(=O)/C2=C/c1cccnc1`, the response with MDA-MB-231 [1] was half-maximal at 12900 nM (EC50). The compound also came in with an IC50 in assay [2] of 4000 nM.

Regarding `O=C1/C(=C/c2cccnc2)CC/C1=C\c1cccnc1`, a half-maximal effect in the assay on MDA-MB-231 [1] (EC50) was put at 8600 nM. In assay [2], half-maximal inhibition (IC50) required 34000 nM.

`O=C1/C(=C/c2ccnc(F)c2)CCC/C1=C\c1ccnc(F)c1`: in the assay on MDA-MB-231 [1], the EC50 came to 3300 nM. Besides, in assay [2], it took 2200 nM to reach half-maximal inhibition (IC50).

With `O=C1/C(=C/c2cccnc2F)CCC/C1=C\c1cccnc1F`, a half-maximal effect with MDA-MB-231 [1] (EC50) was put at 3200 nM. In addition, the midpoint of inhibition in assay [2], the IC50, lay at 3800 nM.

For the compound `COc1cc(/C=C2\CCC/C(=C\c3cc(OC)c(OC)c(OC)c3)C2=O)cc(OC)c1OC`, the EC50 with MDA-MB-231 [1] was over 30000 nM.

Turning to `CN1C/C(=C\c2ccncc2)C(=O)/C(=C/c2ccncc2)C1`, the result in the assay on MDA-MB-231 [6] was Active. Further, the EC50 in the assay on MDA-MB-468 came out at 500 nM; in the assay with MDA-MB-231 [1], 800 nM. The IC50 worked out at 600 nM in the assay on SK-BR-3 and 1000 nM in assay [2].

As for `Cn1ccnc1/C=C1\CCC/C(=C\c2nccn2C)C1=O`, the EC50 in the assay with MDA-MB-231 [1] stood at 1900 nM. 48000 nM corresponded to half-maximal inhibition in assay [2] (IC50).
